Paper PMC2793091 (Biochemistry, 2009)
Read-outs that look alike come from different tables or passages of the source. Blank lines part the entries; values can stand above or below the compound they belong to.

How the values were obtained:
[1] = Solubility in binding buffers at different pH
sigma 2 receptors = settings: cited from earlier work
sigma 1 receptors = settings: cited from earlier work
[2] = titration of (±)-vesamicol absorbance at 263 nm; cited from earlier work
[3] = pH 10
VAChT = settings: cited from earlier work
[4] = test system: postnuclear supernatant from cells not transfected with VAChT; assay type: binding, rat; settings: five nM [3H]vesamicol
Outline: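 Postnuclear supernatant (1500g, 10 min) from untransfected PC12^A123.7 cells, in sucrose/HEPES/DTT buffer pH 7.4. 20 μg protein mixed with iso-osmolal MES/HEPES/AMPSO pH buffer. Started with [³H]vesamicol in potassium tartrate/HEPES/DTT buffer; 10 min, 23°. pH measured just before filtration. Two portions filtered, washed with ice-cold buffer containing 5 μM (±)-vesamicol, scintillation-counted, averaged. Nonspecific binding measured with 5 μM (±)-vesamicol.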

Compound: (±)-trans-2-(4-phenylpiperidino)cyclohexanol [(±)-vesamicol]
solubility ([1]; 200 μM, pH 10 (data not shown)): not soluble | solubility ([1]; 1 mM, acidic and neutral pH): soluble

Compound: (−)-trans-2-(4-phenylpiperidino)cyclohexanol [(−)-vesamicol]
affinity relative to VAChT (sigma 2 receptors): only somewhat less than for VAChT | affinity relative to VAChT (sigma 1 receptors): only somewhat less than for VAChT | pKaves (protonated vesamicol) [2]: 9.0 ± 0.1

solubility [3]: soluble
Compound: Nc1cccc2c1CC(N1CCC(c3ccccc3)CC1)C(O)C2 (racemic) [(±)-ABV, (±)-aminobenzovesamicol]
potency relative to (±)-vesamicol (VAChT): about 1000 fold

Compound: (−)-[^3H]trans-2-(4-phenylpiperidino)cyclohexanol [[^3H]vesamicol]
"specific-nonspecific" binding ([4]; high pH): ~ 0.4 pmol/mg | "specific-nonspecific" binding ([4]; low pH): essentially no | pKaves (protonated vesamicol) [2]: 9.0 ± 0.1
